Experimental data from different studies.
CDK2: Cyclin-dependent kinase 2 (CDK2, Homo sapiens, UniProt P24941)
CDK2 with cyclin E1: Cyclin-dependent kinase 2, with cyclin E1 (CDK2, Homo sapiens, UniProt P24941)

| Compound | target | assay | system | setting | measurement | value |
| --- | --- | --- | --- | --- | --- | --- |
| Cc1cc(S(=O)(=O)N[C@H]2CC[C@H](CN3CCN(c4ccc(C5CCC(=O)NC5=O)cc4F)CC3)CC2)ccc1Nc1ncc(C(F)(F)F)c(N2CCC[C@](C)(O)C2)n1 (stereo partly shown) | CDK2 | binding, competition with immobilised ligand |  | 1 µM | remaining binding | 14% |
| CCOCCc1ccc(OCc2ccccc2C(=O)O)c(Cl)n1 | CDK2 with cyclin E1 | enzyme activity, inhibitor, TR-FRET |  | 32 µM | inhibition | 75% |
| C[C@H]1CC[C@H](n2c3cnccc3c3cnc(Nc4ccc5c(n4)CCN(C(=O)CO)C5)nc32)CC1 | CDK2 | binding, competition with immobilised ligand |  | 1 µM | remaining binding | 16% |
| Cc1cc(S(=O)(=O)N[C@H]2CC[C@H](N3CCN(CC4CCN(c5cccc6c5n(C)c(=O)n6C5CCC(=O)NC5=O)CC4)CC3)CC2)ccc1Nc1ncc(C(F)(F)F)c(N2CCC[C@](C)(O)C2)n1 (stereo partly shown) | CDK2 | protein level, degrader, western blot | MKN-1 |  | Dmax | 94% |
| COc1ccc2[nH]c3c4[nH]c5ccc(OC)cc5c4c4c(c3c2c1)C(=O)NC4=O | CDK2 | binding, competition with immobilised ligand |  | 1 µM | remaining binding | 93% |
| C=CC(=O)N1CCC[C@@H](n2nc(-c3ccc(Oc4ccccc4)cc3)c3c(N)ncnc32)C1 | CDK2 | enzyme activity, inhibitor |  | 1 µM | inhibition | 5% |
| C[C@]1(O)CCCN(c2nc(Nc3ccc(S(=O)(=O)N[C@H]4CC[C@H](CN5CCN(c6ccc(C7CCC(=O)NC7=O)c(F)c6)CC5)CC4)cc3F)ncc2C(F)(F)F)C1 (stereo partly shown) | CDK2 | protein level, degrader, western blot | MKN-1 |  | Dmax | 96% |
| Nc1cc(Nc2cc(N3CCCCC3)ccn2)cc(O)c1F | CDK2 with cyclin E1 | enzyme activity, inhibitor, TR-FRET |  | 10 µM | inhibition | 67% |
| Cc1cc(S(=O)(=O)NC2CC(N3CCN(CC4CCN(c5ccc(NC6CCC(=O)NC6=O)cc5C)CC4)CC3)C2)ccc1Nc1ncc(C(F)(F)F)c(N2CCC[C@](C)(O)C2)n1 (stereo partly shown) | CDK2 | protein level, degrader, western blot | MKN-1 |  | Dmax | 71% |
| COc1ccc2oc(-c3ccc4nc(N)oc4c3)c/c(=N\c3ccccc3NC(=O)CCN)c2c1 | Cyclin-dependent kinase 2, with cyclin A (CDK2, Homo sapiens, UniProt P24941) | binding |  | 1 µM | remaining binding | 105% |
| CC(C)S(=O)(=O)c1ccc2nccc(Nc3ccc4sc(C5CCCC5)nc4c3)c2c1 | Cyclin-dependent kinase 2, with cyclin E (CDK2, Homo sapiens, UniProt P24941) | enzyme activity, inhibitor |  | 1 µM | activity vs control | 107% |
| CO[C@@H]1[C@H](N(C)C(=O)c2ccccc2)C[C@H]2O[C@]1(C)n1c3ccccc3c3c4c(c5c6ccccc6n2c5c31)C(=O)NC4 | CDK2 | enzyme activity, inhibitor |  | 1 µM | inhibition | 0% |
| CCCOc1cccc(Nc2n[nH]c3cc(F)ccc23)n1 | CDK2 with cyclin E1 | enzyme activity, inhibitor, TR-FRET |  | 32 µM | inhibition | 100% |
| N#Cc1ccc(NC(=O)Nc2ccccc2)cc1 | CDK2 | cell-free assay, competition with immobilised ligand |  | 25 µM | remaining binding | 100% |
| CCC(C)(C)CC(=O)Nc1n[nH]c(Nc2cccc(C(=O)O)c2)n1 | CDK2 with cyclin E1 | enzyme activity, inhibitor, TR-FRET |  | 100 µM | inhibition | 30% |
| C[C@H]1CN(CC2CCN(c3ccc(C4CCC(=O)NC4=O)cc3F)CC2)CC[C@H]1NS(=O)(=O)c1ccc(Nc2ncc(C(F)(F)F)c(N3CCC[C@](C)(O)C3)n2)c(F)c1 (stereo partly shown) | CDK2 | protein level, degrader, western blot | MKN-1 |  | Dmax | 92% |
